{"source": "paper PMC9257745", "about": "(Molecular Pharmaceutics, 2022)", "key": {"[1]": {"molecular_target": "fatty acid-free HSA (Homo sapiens, UniProt P02768)", "experiment": "SPR binding to immobilized HSA", "details": "fatty acid-free HSA immobilized on CM5 sensor chip"}, "[2]": {"molecular_target": "human SA (HSA) (Homo sapiens, UniProt P02768)", "experiment": "FACS binding specificity of peptide-displayed yeast cells, human albumin", "details": "biotinylated SA, streptavidin-APC, flow cytometer", "how_it_was_run": "(§1)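 Yeast grown in SDCAA at 30 °C for 16 h, then in SG/RCAA at 20 °C for 24 h to display the peptide. Cells labelled 1 h with mouse anti-FLAG and biotinylated albumin, washed in PBST, then stained 1 h with Alexa-488 goat anti-mouse IgG (display) and streptavidin-APC (albumin binding). Fluorescence read by flow cytometry.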"}, "[3]": {"molecular_target": "mouse SA (MSA) (Mus musculus, UniProt P07724)", "sequence (P07724 25-608)": "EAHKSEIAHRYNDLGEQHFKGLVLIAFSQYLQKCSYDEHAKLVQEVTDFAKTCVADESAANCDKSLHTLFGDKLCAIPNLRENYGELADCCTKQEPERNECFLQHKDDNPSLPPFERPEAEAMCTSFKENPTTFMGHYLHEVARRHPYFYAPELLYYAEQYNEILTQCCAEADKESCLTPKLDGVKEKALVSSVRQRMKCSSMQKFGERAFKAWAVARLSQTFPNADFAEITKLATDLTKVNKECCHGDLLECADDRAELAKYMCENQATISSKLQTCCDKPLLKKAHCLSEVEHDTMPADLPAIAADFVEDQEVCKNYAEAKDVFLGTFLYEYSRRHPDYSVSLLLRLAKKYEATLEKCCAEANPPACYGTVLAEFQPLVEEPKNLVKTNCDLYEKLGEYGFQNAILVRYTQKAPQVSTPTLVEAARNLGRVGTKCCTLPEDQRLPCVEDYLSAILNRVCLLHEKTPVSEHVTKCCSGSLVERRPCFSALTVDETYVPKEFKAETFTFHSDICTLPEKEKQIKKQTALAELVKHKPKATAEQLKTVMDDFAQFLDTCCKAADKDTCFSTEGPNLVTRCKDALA", "experiment": "FACS binding specificity of peptide-displayed yeast cells, mouse albumin", "details": "biotinylated SA, streptavidin-APC, flow cytometer", "how_it_was_run": "as §1"}, "[4]": {"molecular_target": "albumin of cynomolgus monkey (Macaca fascicularis, UniProt A2V9Z4)", "sequence (A2V9Z4 25-608)": "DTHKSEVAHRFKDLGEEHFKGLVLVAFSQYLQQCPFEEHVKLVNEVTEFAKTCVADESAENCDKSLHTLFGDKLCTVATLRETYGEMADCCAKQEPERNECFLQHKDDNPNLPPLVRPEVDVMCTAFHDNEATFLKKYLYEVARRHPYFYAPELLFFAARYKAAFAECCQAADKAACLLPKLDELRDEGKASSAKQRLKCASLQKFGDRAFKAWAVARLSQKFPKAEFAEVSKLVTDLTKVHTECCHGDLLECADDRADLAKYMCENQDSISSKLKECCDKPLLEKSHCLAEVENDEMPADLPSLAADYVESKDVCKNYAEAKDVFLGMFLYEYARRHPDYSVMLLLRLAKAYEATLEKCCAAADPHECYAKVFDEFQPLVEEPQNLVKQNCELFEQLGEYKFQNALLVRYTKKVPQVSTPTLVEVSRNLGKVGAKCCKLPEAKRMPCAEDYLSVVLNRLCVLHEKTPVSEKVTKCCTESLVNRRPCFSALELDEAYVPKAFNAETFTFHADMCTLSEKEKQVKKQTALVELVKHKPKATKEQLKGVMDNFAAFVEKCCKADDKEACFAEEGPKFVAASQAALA", "assay_type": "binding", "details": "yeast-displayed peptide, biotinylated SA, streptavidin-APC, flow cytometer", "how_it_was_run": "as §1"}, "[5]": {"molecular_target": "albumin of rat (Rattus norvegicus, UniProt P02770)", "sequence (P02770 25-608)": "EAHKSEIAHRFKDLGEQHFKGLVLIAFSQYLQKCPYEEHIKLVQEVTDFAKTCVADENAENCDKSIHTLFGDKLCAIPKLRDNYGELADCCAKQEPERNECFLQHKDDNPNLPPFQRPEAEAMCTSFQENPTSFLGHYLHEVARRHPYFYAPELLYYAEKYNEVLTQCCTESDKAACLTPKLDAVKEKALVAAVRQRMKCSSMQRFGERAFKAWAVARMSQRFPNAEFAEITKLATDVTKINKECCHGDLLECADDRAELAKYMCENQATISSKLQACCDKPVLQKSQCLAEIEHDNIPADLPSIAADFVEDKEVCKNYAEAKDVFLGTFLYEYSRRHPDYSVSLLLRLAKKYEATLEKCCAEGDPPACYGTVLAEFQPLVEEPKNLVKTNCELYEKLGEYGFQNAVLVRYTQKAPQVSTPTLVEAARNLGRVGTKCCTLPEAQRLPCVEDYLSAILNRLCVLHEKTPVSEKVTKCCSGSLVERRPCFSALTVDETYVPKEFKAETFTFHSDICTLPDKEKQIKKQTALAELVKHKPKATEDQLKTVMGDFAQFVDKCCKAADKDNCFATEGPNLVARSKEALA", "experiment": "FACS binding specificity of peptide-displayed yeast cells, rat albumin", "details": "biotinylated SA, streptavidin-APC, flow cytometer", "how_it_was_run": "as §1"}, "[6]": {"system": "trypsin", "experiment": "Tryptic digestion assay", "assay_type": "in vitro ADME", "details": "pH 8", "how_it_was_run": "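Peptide at 150 μM incubated with trypsin (substrate:enzyme 5000:1) at 37 °C in 100 mM Tris–HCl, pH 8.0. Aliquots taken at intervals and quenched with 1 M HCl. Remaining peptide measured by RP-HPLC and plotted as natural log against time, n = 3.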"}, "[7]": {"system": "healthy ddy mice", "experiment": "Hypoglycemic effect, blood glucose after subcutaneous administration to mice", "assay_type": "in vivo, mouse", "details": "38 μg/kg insulin, 16 h-fasted healthy male ddy mice, mean ± S.E of 4–7 experiments"}}, "note": "Bridge positions count the residues as written; N and C are the ends."}
{"substance": "Ac-CAAELAALEAELAALEGVNFGVVLFRGELAALKAKLAALKAYC-NH2 (disulfide 1-43; N-terminus assumed) [AY-VE]", "values": [{"measurement": "Kd", "setting": "[1]", "result": "65 ± 39", "unit": "nM"}, {"measurement": "Binding of yeast clone to albumin of human (FACS)", "setting": "[2]", "result": "affinity"}, {"measurement": "Binding of yeast clone to albumin of mouse (FACS)", "setting": "[3]", "result": "affinity"}, {"measurement": "Binding of yeast clone to albumin of cynomolgus monkey (FACS)", "setting": "[4]", "result": "no affinity"}, {"measurement": "Binding of yeast clone to albumin of rat (FACS)", "setting": "[5]", "result": "no affinity"}, {"measurement": "half-life at 150 μM", "setting": "[6]", "result": "190 ± 10", "unit": "min"}]}
{"substance": "Ac-ELAALEAELAALEGVNFGVVLFRGELAALKAKLAALKAY-NH2 (N-terminus assumed) [AY-VE-dS]", "values": [{"measurement": "half-life at 150 μM", "setting": "[6]", "result": "56 ± 1", "unit": "min"}]}
{"substance": "Ac-GVNFGVVLFRGELAALKAKLAALKAY-NH2 (N-terminus assumed) [AY-VE-dN]", "values": [{"measurement": "half-life at 150 μM", "setting": "[6]", "result": "6.3 ± 0.4", "unit": "min"}]}
{"substance": "insulin: Recombinant human insulin", "values": [{"measurement": "Time of peak of hypoglycemic effect after administration", "setting": "[7]", "result": 1, "unit": "h"}]}
